Here are results for eight compounds from ChEMBL document CHEMBL5113464, “A multi-pronged evaluation of aldehyde-based tripeptidyl main protease inhibitors as SARS-CoV-2 antivirals” (Eur J Med Chem, 2022).

The test system of data set [1] is SARS-CoV-2. Nature of the data set: Antiviral activity against SARS-Cov2 Delta infected in African green monkey Vero E6 cells assessed as viral plaque reduction measured after 3 days by plaque reduction neutralization test. The format is functional, organism-based. As to conditions: Severe acute respiratory syndrome coronavirus 2, Delta, Vero C1008, 72 h. Background: In a plaque reduction assay, fewer plaques than in the control indicate reduced infectivity or spread.

Data set [2] in a line: Cytotoxicity against HEK293T/17 cells by MTT assay. The format is toxicity, cell-based. The following applies: human. Put shortly: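 MTT viability assay in 293T cells. CC50 is derived from cytotoxicity curves of compound concentration versus viability.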
(In general: Tetrazolium assays rely on reduction of a dye to a coloured formazan, in cell work by metabolically active cells.)

Data set [3] has as its system SARS-CoV-2. Briefly: Antiviral activity against SARS-Cov2 USA-WA1/2020 infected in African green monkey Vero E6 cells assessed as viral plaque reduction measured after 3 days by plaque reduction neutralization test. The format is functional, organism-based. The following applies: Severe acute respiratory syndrome coronavirus 2, USA-WA1/2020, Vero C1008, 72 h.
In data set [4] the test system is SARS-CoV-2. Nature of the data set: Antiviral activity against SARS-Cov2 Beta infected in African green monkey Vero E6 cells assessed as viral plaque reduction measured after 3 days by plaque reduction neutralization test. In kind it is functional, organism-based. As to conditions: Severe acute respiratory syndrome coronavirus 2, Beta, Vero C1008, 72 h.
Data set [5] deals with T1, Replicase polyprotein 1ab (Severe acute respiratory syndrome coronavirus 2, UniProt P0DTD1). Nature of the data set: Inhibition of His/SUMO tagged SARS-CoV2 main protease expressed in Escherichia coli BL21 (DE3) cells using Dabcyl-KTSAVLQSGFRKME-Edans as substrate preincubated for 30 mins followed by substrate addition and measured after 30 mins by fluorescence plate reader analysis.

In data set [6] the target is T1, Replicase polyprotein 1ab. Briefly: Inhibition of eGFP fused SARS-CoV2 main protease transfected in HEK293T/17 cells incubated for 72 hrs by fluorescence based flow cytometry analysis. The format is cell-based.

What is called EC50 is the midpoint of the concentration-response curve. By CC50 is commonly meant the concentration giving 50% cytotoxicity.

Molecules are shown by their SMILES.

`CC(C)C[C@H](NC(=O)[C@@H](NC(=O)OCc1cccc(Cl)c1)[C@@H](C)OC(C)(C)C)C(=O)N[C@H](C=O)C[C@@H]1CCNC1=O`: the concentration for a half-maximal effect (EC50) was 1600 nM in data set [1], 1900 nM in data set [3] and 650 nM in data set [4]. In data set [2] (hek293t/17), this compound showed a 50% cytotoxic concentration (CC50) of 183000 nM.
Take `CC(C)[C@H](NC(=O)OCc1cccc(Cl)c1)C(=O)N[C@@H](CC1CCCCC1)C(=O)N[C@H](C=O)C[C@@H]1CCNC1=O`: the EC50 in data set [1] was 3200 nM; in data set [3] it was over 5000 nM; in data set [4], over 5000 nM. This compound gave a half-maximal cytotoxic concentration (CC50) in data set [2] (hek293t/17) of 114000 nM.
For the compound `C[C@@H](OC(C)(C)C)[C@H](NC(=O)OCc1ccccc1)C(=O)N[C@@H](CC(C)(C)C)C(=O)N[C@H](C=O)C[C@@H]1CCNC1=O`, the results for the EC50 in data set [1], in data set [3] and in data set [4] were 580 nM, 1200 nM and 1200 nM, respectively. For the same compound, in data set [2] (HEK293T/17 cells), the CC50 was over 200000 nM.
Regarding `CC(C)[C@H](NC(=O)OCc1ccccc1)C(=O)N[C@@H](Cc1cccs1)C(=O)N[C@H](C=O)C[C@@H]1CCNC1=O`, the IC50 result in data set [5] was “Nd(Insoluble)”. Further, the half-maximal effective concentration (EC50) entry in data set [6] was “Nd(Insoluble)”.
As for `C[C@@H](OC(C)(C)C)[C@H](NC(=O)OCc1cccc(Cl)c1)C(=O)N[C@@H](CC1CCCCC1)C(=O)N[C@H](C=O)C[C@@H]1CCNC1=O`, the concentration giving a half-maximal response (EC50) in data set [1] worked out at 870 nM; in data set [3], 2200 nM; in data set [4], 1600 nM. The compound further displayed a CC50 in data set [2] (hek293t/17) of 130000 nM.
For `CC(C)(C)C[C@H](NC(=O)[C@@H](NC(=O)OCc1ccccc1)C(C)(C)C)C(=O)N[C@H](C=O)C[C@@H]1CCNC1=O`, the EC50 in data set [1] was 5000 nM; in data set [3] it was over 5000 nM; in data set [4] it was 710 nM. In data set [2] (HEK293T/17 cells), the CC50 was over 200000 nM.
For the compound `C[C@@H](OC(C)(C)C)[C@H](NC(=O)OCc1ccccc1)C(=O)N[C@@H](CC1CC1)C(=O)N[C@H](C=O)C[C@@H]1CCNC1=O`, the EC50 was found to be 1100 nM in data set [1], 1200 nM in data set [3] and 1800 nM in data set [4]. This compound showed a 50% cytotoxic concentration (CC50) in data set [2] (HEK293T/17 cells) of over 200000 nM.
In data set [2] (hek293t/17), `CC(OC(C)(C)C)[C@H](NC(=O)OCc1ccccc1)C(=O)N[C@@H](CC1CCCCC1)C(=O)N[C@H](C=O)C[C@@H]1CCNC1=O` (single isomer, unassigned) had a CC50 of 109000 nM.
